Measurements reported in ChEMBL document CHEMBL2346629, “Discovery and characterization of novel allosteric FAK inhibitors” (Eur J Med Chem, 2013).

Tests used:
[1] = target: Ribosomal protein S6 kinase alpha-5 (Homo sapiens) (UniProt O75582); test: Inhibition of MSK1 (unknown origin) using [gamma-33P]ATP assessed as residual activity at 3 uM
[2] = target: Serine/threonine-protein kinase 4 (Homo sapiens) (UniProt Q13043); test: Inhibition of MST1 (unknown origin) using [gamma-33P]ATP assessed as residual activity at 3 uM
[3] = target: Serine/threonine-protein kinase PLK3 (Homo sapiens) (UniProt Q9H4B4); test: Inhibition of PLK3 (unknown origin) using [gamma-33P]ATP assessed as residual activity at 3 uM
[4] = target: Glycogen synthase kinase-3 beta (Homo sapiens) (UniProt P49841); test: Inhibition of GSK3B (unknown origin) using [gamma-33P]ATP assessed as residual activity at 3 uM
In short: (§1)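 Radiometric kinase profiling service covering 288 kinases (261 wild-type, 27 mutant). Inhibition was read as incorporation from [γ-³³P]ATP.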

[5] = target: Calcium/calmodulin-dependent protein kinase type II subunit delta (Homo sapiens) (UniProt Q13557); test: Inhibition of CAMK2d (unknown origin) using [gamma-33P]ATP assessed as residual activity at 3 uM
In short: (§2)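 Radiometric profiling across 288 kinases (261 wild-type, 27 mutant), run as an outsourced service. Inhibition read out as [gamma-33P]ATP incorporation into substrate.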

[6] = target: Insulin-like growth factor 1 receptor (Homo sapiens) (UniProt P08069); test: Inhibition of IGF-1R (unknown origin) using [gamma-33P]ATP assessed as residual activity at 3 uM; in short: as §1
[7] = target: MAP kinase-interacting serine/threonine-protein kinase 2 (Homo sapiens) (UniProt Q9HBH9); test: Inhibition of MNK2 (unknown origin) using [gamma-33P]ATP assessed as residual activity at 3 uM
[8] = target: Ephrin type-A receptor 1 (Homo sapiens) (UniProt P21709); test: Inhibition of EPHA1 (unknown origin) using [gamma-33P]ATP assessed as residual activity at 3 uM
In short: (§3)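 Reaction Biology HotSpot radiometric profiling panel of 288 kinases (261 wild-type, 27 mutant). Kinase activity was read out by incorporation of [γ-33P]ATP.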

[9] = target: Dual specificity protein kinase CLK3 (Homo sapiens) (UniProt P49761); test: Inhibition of CLK3 (unknown origin) using [gamma-33P]ATP assessed as residual activity at 3 uM; in short: as §3
[10] = target: Serine/threonine-protein kinase mTOR (Homo sapiens) (UniProt P42345); test: Inhibition of mTOR (unknown origin) using [gamma-33P]ATP assessed as residual activity at 3 uM
[11] = target: Mitogen-activated protein kinase 1 (Homo sapiens) (UniProt P28482); test: Inhibition of ERK2 (unknown origin) using [gamma-33P]ATP assessed as residual activity at 3 uM; in short: as §3
[12] = target: Proto-oncogene tyrosine-protein kinase ROS (Homo sapiens) (UniProt P08922); test: Inhibition of ROS (unknown origin) using [gamma-33P]ATP assessed as residual activity at 3 uM
[13] = target: Dual specificity tyrosine-phosphorylation-regulated kinase 1B (Homo sapiens) (UniProt Q9Y463); test: Inhibition of DYRK1B (unknown origin) using [gamma-33P]ATP assessed as residual activity at 3 uM; in short: as §3
[14] = target: Ribosomal protein S6 kinase alpha-6 (Homo sapiens) (UniProt Q9UK32); test: Inhibition of RSK4 (unknown origin) using [gamma-33P]ATP assessed as residual activity at 3 uM
[15] = target: CDK3/cyclin E (Homo sapiens) (UniProt P24864+O96020+Q00526); test: Inhibition of CDK3/cyclinE (unknown origin) using [gamma-33P]ATP assessed as residual activity at 3 uM; assay type: protein-complex assay; in short: as §2
[16] = target: Myosin light chain kinase 2, skeletal/cardiac muscle (Homo sapiens) (UniProt Q9H1R3); test: Inhibition of MLCK2 (unknown origin) using [gamma-33P]ATP assessed as residual activity at 3 uM
In short: (§4)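 Contract radiometric panel screen of 288 kinases (261 wild-type, 27 mutant). Inhibition was read by [gamma-33P]ATP radioactivity incorporation.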

[17] = target: PAS domain-containing serine/threonine-protein kinase (Homo sapiens) (UniProt Q96RG2); test: Inhibition of PASK (unknown origin) using [gamma-33P]ATP assessed as residual activity at 3 uM
[18] = target: Serine/threonine-protein kinase Sgk2 (Homo sapiens) (UniProt Q9HBY8); test: Inhibition of SGK2 (unknown origin) using [gamma-33P]ATP assessed as residual activity at 3 uM
[19] = target: Serine/threonine-protein kinase Chk2 (Homo sapiens, UniProt O96017); test: Inhibition of CHK2 (unknown origin) using [gamma-33P]ATP assessed as residual activity at 3 uM
[20] = target: Casein kinase I isoform epsilon (Homo sapiens) (UniProt P49674); test: Inhibition of CK1epsilon (unknown origin) using [gamma-33P]ATP assessed as residual activity at 3 uM; in short: as §3
[21] = target: Calcium/calmodulin-dependent protein kinase kinase 2 (Homo sapiens) (UniProt Q96RR4); test: Inhibition of CAMKK2 (unknown origin) using [gamma-33P]ATP assessed as residual activity at 3 uM; in short: as §2
[22] = target: Serine/threonine-protein kinase Nek4 (Homo sapiens) (UniProt P51957); test: Inhibition of NEK4 (unknown origin) using [gamma-33P]ATP assessed as residual activity at 3 uM
[23] = target: Tyrosine-protein kinase JAK3 (Homo sapiens) (UniProt P52333); test: Inhibition of JAK3 (unknown origin) using [gamma-33P]ATP assessed as residual activity at 3 uM; in short: as §1
[24] = target: Serine/threonine-protein kinase 24 (Homo sapiens) (UniProt Q9Y6E0); test: Inhibition of MST3 (unknown origin) using [gamma-33P]ATP assessed as residual activity at 3 uM
[25] = target: Serine/threonine-protein kinase PAK 4 (Homo sapiens) (UniProt O96013); test: Inhibition of PAK4 (unknown origin) using [gamma-33P]ATP assessed as residual activity at 3 uM
[26] = target: Phosphorylase b kinase gamma catalytic chain, liver/testis isoform (Homo sapiens) (UniProt P15735); test: Inhibition of PHKg2 (unknown origin) using [gamma-33P]ATP assessed as residual activity at 3 uM
[27] = target: Mitogen-activated protein kinase 9 (Homo sapiens) (UniProt P45984); test: Inhibition of JNK2a2 (unknown origin) using [gamma-33P]ATP assessed as residual activity at 3 uM; in short: as §1
[28] = target: Cyclin-dependent kinase 4/cyclin D1 (Homo sapiens) (UniProt P11802+P24385); test: Inhibition of CDK4/cyclinD1 (unknown origin) using [gamma-33P]ATP assessed as residual activity at 3 uM; assay type: protein-complex assay; in short: as §2
[29] = target: CDK6/cyclin D1 (Homo sapiens) (UniProt P24385+Q00534); test: Inhibition of CDK6/cyclin D1 (unknown origin) using [gamma-33P]ATP assessed as residual activity at 3 uM; assay type: protein-complex assay; in short: as §2
[30] = target: Epidermal growth factor receptor (Homo sapiens) (UniProt P00533); test: Inhibition of EGFR (unknown origin) using [gamma-33P]ATP assessed as residual activity at 3 uM; in short: as §3
[31] = test system: MAP kinase-interacting serine/threonine-protein kinase 1 (Homo sapiens), Q9BUB5 [T385D]; test: Inhibition of MNK1 T385D mutant (unknown origin) using [gamma-33P]ATP assessed as residual activity at 3 uM; in short: as §4

Sequence of Serine/threonine-protein kinase PAK 4 (Homo sapiens) (O96013 whole entry, looked up, canonical isoform): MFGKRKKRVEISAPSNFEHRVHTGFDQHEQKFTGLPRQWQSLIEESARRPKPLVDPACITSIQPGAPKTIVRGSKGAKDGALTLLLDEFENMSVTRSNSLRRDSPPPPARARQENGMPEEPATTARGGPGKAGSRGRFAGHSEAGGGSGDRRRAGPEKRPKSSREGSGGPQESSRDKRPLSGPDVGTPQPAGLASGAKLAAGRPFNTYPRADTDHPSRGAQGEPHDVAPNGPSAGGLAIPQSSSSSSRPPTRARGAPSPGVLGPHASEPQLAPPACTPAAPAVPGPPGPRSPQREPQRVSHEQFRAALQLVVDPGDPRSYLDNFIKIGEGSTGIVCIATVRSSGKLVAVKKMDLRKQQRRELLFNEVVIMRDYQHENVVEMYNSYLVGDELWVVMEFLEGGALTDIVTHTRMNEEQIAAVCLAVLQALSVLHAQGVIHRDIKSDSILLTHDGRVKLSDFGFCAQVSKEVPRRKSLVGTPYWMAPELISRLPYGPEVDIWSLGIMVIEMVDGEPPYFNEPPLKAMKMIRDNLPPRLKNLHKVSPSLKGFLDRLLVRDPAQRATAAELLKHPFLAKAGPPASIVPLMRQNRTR
Sequence of Calcium/calmodulin-dependent protein kinase kinase 2 (Homo sapiens) (Q96RR4 2-588 limits assumed): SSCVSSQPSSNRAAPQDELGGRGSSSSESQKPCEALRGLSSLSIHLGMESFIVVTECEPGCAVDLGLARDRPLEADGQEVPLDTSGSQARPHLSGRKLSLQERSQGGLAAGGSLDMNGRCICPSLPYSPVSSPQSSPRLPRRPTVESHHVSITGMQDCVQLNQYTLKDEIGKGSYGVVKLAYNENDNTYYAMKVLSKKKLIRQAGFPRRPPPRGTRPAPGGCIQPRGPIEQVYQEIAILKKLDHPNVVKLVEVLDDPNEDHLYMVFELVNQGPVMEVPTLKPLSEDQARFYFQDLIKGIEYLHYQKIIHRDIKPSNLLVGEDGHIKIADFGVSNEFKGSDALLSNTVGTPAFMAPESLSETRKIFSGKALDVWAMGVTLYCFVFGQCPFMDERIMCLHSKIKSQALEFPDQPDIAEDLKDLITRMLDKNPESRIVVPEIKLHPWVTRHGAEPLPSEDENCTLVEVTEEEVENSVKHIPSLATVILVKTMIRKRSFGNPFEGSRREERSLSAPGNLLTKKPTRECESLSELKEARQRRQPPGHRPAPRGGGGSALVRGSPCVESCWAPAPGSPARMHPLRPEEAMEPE
Sequence of Mitogen-activated protein kinase 9 (Homo sapiens) (P45984 whole entry, looked up): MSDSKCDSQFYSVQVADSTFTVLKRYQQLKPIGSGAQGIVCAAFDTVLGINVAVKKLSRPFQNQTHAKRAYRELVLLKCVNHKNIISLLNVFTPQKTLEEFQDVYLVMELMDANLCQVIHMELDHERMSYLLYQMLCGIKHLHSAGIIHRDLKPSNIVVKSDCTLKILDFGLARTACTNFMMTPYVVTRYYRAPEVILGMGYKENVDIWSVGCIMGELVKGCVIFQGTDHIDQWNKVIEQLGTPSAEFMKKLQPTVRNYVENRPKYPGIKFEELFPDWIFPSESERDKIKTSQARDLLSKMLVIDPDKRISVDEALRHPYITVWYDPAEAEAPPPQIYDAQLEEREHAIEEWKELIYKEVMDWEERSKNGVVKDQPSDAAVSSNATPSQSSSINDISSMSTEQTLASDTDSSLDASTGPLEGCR
Sequence of CDK3/cyclin E (Homo sapiens) (O96020 whole entry, looked up): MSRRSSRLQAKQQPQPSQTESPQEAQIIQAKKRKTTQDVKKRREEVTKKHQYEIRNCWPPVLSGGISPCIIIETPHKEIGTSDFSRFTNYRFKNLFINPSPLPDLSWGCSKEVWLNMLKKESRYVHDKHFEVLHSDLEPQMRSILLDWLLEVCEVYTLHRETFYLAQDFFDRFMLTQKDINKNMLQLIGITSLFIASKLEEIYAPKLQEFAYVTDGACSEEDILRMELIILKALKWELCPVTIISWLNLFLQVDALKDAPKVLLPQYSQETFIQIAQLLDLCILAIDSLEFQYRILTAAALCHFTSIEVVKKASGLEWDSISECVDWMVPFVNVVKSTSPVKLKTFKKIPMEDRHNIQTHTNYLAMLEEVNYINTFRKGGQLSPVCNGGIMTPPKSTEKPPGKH
Sequence of CDK3/cyclin E (Homo sapiens) (P24864 whole entry, looked up): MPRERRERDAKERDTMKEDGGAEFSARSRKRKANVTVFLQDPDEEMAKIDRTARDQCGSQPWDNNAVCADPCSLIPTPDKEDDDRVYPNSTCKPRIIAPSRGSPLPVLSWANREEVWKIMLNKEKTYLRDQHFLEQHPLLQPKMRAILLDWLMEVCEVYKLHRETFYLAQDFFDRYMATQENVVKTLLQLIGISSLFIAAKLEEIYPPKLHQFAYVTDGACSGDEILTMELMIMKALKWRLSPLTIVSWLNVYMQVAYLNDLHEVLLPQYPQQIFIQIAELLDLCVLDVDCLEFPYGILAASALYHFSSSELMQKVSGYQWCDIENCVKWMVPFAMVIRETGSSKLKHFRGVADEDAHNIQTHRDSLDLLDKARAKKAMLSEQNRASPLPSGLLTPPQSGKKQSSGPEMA
Sequence of CDK3/cyclin E (Homo sapiens) (Q00526 whole entry, looked up): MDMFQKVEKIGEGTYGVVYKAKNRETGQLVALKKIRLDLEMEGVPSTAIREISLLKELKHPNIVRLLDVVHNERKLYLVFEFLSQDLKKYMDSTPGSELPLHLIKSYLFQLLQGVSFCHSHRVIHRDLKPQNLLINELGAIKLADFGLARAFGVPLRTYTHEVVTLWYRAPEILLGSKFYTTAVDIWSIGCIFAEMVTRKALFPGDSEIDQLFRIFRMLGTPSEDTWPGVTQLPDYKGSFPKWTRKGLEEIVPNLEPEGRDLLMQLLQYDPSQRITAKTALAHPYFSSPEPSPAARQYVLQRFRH
Sequence of Phosphorylase b kinase gamma catalytic chain, liver/testis isoform (Homo sapiens) (P15735 whole entry, canonical isoform): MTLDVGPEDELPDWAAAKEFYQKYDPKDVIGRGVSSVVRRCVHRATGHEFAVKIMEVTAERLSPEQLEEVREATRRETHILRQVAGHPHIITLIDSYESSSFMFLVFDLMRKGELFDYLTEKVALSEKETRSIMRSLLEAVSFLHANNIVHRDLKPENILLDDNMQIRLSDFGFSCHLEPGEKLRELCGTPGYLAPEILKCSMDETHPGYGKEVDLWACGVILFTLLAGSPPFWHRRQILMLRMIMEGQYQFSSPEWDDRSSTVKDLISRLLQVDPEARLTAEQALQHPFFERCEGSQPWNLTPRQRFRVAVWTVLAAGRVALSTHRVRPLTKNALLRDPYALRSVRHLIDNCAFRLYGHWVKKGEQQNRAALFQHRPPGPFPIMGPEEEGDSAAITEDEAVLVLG
Sequence of Epidermal growth factor receptor (Homo sapiens) (P00533 whole entry): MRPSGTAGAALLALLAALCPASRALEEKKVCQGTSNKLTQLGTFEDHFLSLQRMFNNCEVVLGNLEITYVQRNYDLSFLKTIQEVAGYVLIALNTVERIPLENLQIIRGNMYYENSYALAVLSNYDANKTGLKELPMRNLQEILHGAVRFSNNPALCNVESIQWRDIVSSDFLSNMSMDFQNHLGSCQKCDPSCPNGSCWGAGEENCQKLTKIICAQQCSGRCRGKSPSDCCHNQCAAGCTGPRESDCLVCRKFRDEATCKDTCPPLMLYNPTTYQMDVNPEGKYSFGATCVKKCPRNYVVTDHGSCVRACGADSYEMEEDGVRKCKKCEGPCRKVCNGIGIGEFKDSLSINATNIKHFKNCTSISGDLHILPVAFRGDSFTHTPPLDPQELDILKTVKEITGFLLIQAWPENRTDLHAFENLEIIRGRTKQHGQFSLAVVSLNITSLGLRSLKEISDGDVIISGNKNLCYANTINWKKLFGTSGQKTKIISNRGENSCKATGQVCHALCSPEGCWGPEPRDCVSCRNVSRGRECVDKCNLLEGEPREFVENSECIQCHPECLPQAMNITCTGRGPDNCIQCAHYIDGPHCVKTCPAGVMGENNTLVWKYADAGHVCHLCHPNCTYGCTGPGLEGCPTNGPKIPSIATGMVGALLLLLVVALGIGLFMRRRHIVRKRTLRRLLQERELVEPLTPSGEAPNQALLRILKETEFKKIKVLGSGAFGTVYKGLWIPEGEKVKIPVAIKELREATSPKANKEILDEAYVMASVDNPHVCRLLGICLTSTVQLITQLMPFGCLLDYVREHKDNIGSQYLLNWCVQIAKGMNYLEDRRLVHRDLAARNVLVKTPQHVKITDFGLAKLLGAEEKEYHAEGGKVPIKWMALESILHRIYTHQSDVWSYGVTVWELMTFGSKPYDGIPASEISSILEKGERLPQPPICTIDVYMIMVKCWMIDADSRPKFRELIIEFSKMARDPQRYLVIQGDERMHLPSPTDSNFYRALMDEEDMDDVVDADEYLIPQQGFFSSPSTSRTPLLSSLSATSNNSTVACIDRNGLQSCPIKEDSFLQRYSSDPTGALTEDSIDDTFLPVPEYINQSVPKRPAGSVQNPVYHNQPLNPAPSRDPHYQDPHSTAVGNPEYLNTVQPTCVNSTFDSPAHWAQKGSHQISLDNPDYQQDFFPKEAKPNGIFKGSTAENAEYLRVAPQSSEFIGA
Sequence of Mitogen-activated protein kinase 1 (Homo sapiens) (P28482 whole entry): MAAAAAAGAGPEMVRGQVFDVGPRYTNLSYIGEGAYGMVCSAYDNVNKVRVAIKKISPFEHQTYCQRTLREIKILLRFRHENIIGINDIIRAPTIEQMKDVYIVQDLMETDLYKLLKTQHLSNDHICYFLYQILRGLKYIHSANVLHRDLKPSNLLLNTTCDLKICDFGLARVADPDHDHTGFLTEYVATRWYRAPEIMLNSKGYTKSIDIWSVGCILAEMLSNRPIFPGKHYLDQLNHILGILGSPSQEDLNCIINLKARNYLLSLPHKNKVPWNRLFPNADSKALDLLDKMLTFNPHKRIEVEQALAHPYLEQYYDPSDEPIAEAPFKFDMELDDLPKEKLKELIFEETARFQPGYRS

In the case of `CCc1ccc(-c2ccc3c(c2)-c2[nH]ncc2S(=O)(=O)N3C)cc1`, the Activity [1] is reported as 94%, the Activity [2] is reported as 87% and the Activity [3] is reported as 105%. It also gave an Activity [4] of 103%, an Activity [5] of 95% and an Activity [6] of 87%. For the same compound, the Activity [7] was 89%, the Activity [8] was 95% and the Activity [9] was 95%. The Activity [10] was 100%, the Activity [11] was 93% and the Activity [12] was 95%. For the same compound, the Activity [13] was 98%, the Activity [14] was 101% and the Activity [15] was 96%. The Activity [16] was 96%, the Activity [17] was 95% and the Activity [18] was 91%. The Activity [19] was 50%, the Activity [20] was 96% and the Activity [21] was 65%. For the same compound, the Activity [22] was 90%, the Activity [23] was 94% and the Activity [24] was 73%. It also gave an Activity [25] of 97%, an Activity [26] of 85% and an Activity [27] of 98%. It also gave an Activity [28] of 89%, an Activity [29] of 96% and an Activity [30] of 97%. The Activity [31] was 86%.
